Results reported in ChEMBL document CHEMBL2057109, “Synthesis, biological evaluation, and molecular docking studies of 2,5-substituted-1,4-benzoquinone as novel urease inhibitors” (Bioorg Med Chem, 2012).
The source made the active and inactive calls. The rule behind the calls is not given here.

What was measured:
[1] = biological target: Urease subunit alpha/Urease subunit beta (Helicobacter pylori (strain ATCC 700392 / 26695) (Campylobacterpylori), UniProt P69996); assay: Inhibition of Helicobacter pylori urease assessed as ammonia production preincubated for 3 hrs measured by indophenol method
In short: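 Enzyme came from H. pylori broth cultures (2.0 × 10⁸ CFU/mL), which were pelleted at 5000 g and 4 °C, washed twice in PBS at pH 7.4, and stored at −80 °C. Urease and test compound were pre-incubated for 3 h at room temperature. Ammonia production was then quantified by the Weatherburn indophenol method.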

[2] = biological target: Urease subunit alpha/Urease subunit beta (Helicobacter pylori (strain ATCC 700392 / 26695) (Campylobacterpylori)) (UniProt P69996+P14916); assay: Inhibition of Helicobacter pylori urease assessed as ammonia production at 100 uM preincubated for 3 hrs measured by indophenol method
Sequence of Urease subunit alpha/Urease subunit beta (Helicobacter pylori (strain ATCC 700392 / 26695) (Campylobacterpylori)) (P14916 whole entry, looked up): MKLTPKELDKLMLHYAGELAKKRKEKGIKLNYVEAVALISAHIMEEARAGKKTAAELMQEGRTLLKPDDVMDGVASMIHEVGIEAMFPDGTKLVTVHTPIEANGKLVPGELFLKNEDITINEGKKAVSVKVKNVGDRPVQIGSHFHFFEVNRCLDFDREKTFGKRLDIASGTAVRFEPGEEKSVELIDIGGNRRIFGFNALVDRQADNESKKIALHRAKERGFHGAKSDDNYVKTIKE
Sequence of Urease subunit alpha/Urease subunit beta (Helicobacter pylori (strain ATCC 700392 / 26695) (Campylobacterpylori)) (P69996 whole entry, looked up): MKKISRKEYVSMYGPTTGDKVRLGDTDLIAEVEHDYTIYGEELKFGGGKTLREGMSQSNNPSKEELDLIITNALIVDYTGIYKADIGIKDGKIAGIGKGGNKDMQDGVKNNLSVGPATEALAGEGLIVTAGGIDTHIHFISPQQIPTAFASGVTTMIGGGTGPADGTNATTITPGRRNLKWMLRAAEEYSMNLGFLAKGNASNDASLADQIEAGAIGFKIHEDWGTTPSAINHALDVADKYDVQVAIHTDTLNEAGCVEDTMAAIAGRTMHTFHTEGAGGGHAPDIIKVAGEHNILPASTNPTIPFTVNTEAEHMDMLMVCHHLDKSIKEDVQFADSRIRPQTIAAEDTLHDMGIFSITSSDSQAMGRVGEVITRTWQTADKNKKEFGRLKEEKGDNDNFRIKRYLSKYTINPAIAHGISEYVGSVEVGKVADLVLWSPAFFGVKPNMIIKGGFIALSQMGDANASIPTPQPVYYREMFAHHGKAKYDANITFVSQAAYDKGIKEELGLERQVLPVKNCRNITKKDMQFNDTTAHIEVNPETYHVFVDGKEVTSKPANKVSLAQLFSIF

Sequence of Urease subunit alpha/Urease subunit beta (P69996 whole entry): as the sequence (P69996 whole entry, looked up) above
Sequence of Urease subunit alpha/Urease subunit beta (P14916 whole entry, further chain): as the sequence (P14916 whole entry, looked up) above

SMILES	IC50 [1] [µM]	inhibition [2]
O=C1C=C(NC2CCCC2)C(=O)C=C1NC1CCCC1	35.4	68.8%
O=C1C=C(NCCNc2ccccc2)C(=O)C=C1NCCNc1ccccc1		inactive
O=C1C=C(NCCN2CCOCC2)C(=O)C=C1NCCN1CCOCC1	27.3	81.6%
O=C1C=C(NC2CCCCC2)C(=O)C=C1NC1CCCCC1	41.5	62.7%
CC(C)NC1=CC(=O)C(NC(C)C)=CC1=O		inactive
CC(=O)NO [ACETOHYDROXAMIC ACID]	46.3	85.2%
O=C1C=C(NC2CC2)C(=O)C=C1NC1CC1		inactive
